The target of series [1] is T1, Amine oxidase [flavin-containing] A (Homo sapiens, UniProt P21397).
T1 sequence (P21397 whole entry): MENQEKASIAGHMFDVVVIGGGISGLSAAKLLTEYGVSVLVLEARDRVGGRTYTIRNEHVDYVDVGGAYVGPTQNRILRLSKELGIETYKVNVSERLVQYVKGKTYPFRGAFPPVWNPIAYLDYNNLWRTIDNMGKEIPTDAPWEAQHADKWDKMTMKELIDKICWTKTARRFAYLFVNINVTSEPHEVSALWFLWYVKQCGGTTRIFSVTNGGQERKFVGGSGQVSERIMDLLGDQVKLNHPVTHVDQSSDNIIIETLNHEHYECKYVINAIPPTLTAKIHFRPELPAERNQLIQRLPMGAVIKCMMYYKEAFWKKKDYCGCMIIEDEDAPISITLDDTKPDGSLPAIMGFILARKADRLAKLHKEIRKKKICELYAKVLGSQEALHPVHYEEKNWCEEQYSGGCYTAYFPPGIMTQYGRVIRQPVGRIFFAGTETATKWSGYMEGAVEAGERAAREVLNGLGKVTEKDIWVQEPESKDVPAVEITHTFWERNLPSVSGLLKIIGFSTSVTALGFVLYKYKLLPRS
In words: Inhibition of recombinant human monoamine oxidase A expressed in insect microsomes using kynuramine as substrate after 20 mins by fluorescence spectrophotometry. Details: species or system Microsome; call rule not given here. In short, it runs like this:
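Enzyme source: insect-cell microsomes with recombinant human MAO-A or MAO-B at 0.0075 mg protein/mL, with kynuramine as substrate. Buffer was potassium phosphate 100 mM, pH 7.4, made isotonic with 20.2 mM KCl. Six inhibitor concentrations (0–100 µM) spanned at least 3 log units. Incubation was 20 min at 37 °C, then stopped with 2 N NaOH. 4-Hydroxyquinoline was read by fluorescence ([…] nm as printed) against a 0.047–1.56 µM standard curve. IC50 came from sigmoidal fits of initial rate versus log inhibitor, in triplicate, mean ± SD.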

The species named for series [2] is Homo sapiens. In words: Selectivity index, ratio of IC50 for recombinant human monoamine oxidase A to IC50 for recombinant human monoamine oxidase B.
Series [3] addresses T2, Amine oxidase [flavin-containing] B (Homo sapiens, UniProt P27338).
T2 sequence (P27338 whole entry): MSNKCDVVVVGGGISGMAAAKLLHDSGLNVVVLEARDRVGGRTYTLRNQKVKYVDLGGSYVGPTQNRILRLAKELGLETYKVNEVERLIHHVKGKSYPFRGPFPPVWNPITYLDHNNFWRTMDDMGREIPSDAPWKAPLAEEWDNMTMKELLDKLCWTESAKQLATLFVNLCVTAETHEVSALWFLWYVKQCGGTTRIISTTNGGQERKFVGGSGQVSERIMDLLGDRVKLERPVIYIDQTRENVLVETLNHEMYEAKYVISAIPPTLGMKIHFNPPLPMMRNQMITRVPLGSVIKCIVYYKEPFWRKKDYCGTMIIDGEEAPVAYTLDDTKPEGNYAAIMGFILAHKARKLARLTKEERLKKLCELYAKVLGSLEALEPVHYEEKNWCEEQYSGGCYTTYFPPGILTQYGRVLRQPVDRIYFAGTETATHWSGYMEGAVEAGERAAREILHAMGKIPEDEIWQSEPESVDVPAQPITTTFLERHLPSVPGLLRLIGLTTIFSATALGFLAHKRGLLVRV
In words: Inhibition of recombinant human monoamine oxidase B expressed in insect microsomes using kynuramine as substrate after 20 mins by fluorescence spectrophotometry. Also noted: species or system Microsome. In short, it runs like this:
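Enzyme source: insect-cell microsomes with recombinant human MAO-A or MAO-B at 0.0075 mg protein/mL, with kynuramine as substrate. Six inhibitor concentrations (0–100 µM) spanned at least 3 log units. Incubation was 20 min at 37 °C, then stopped with 2 N NaOH. IC50 came from sigmoidal fits of initial rate versus log inhibitor, in triplicate, mean ± SD.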

Series [4] addresses T1, Amine oxidase [flavin-containing] A. In words: Competitive inhibition of recombinant human monoamine oxidase A at 0.190 uM preincubated for 15 to 60 mins before kynuramine substrate addition measured after 15 mins. The note with it: 0.25 h, 0.19 µM.
For series [5], the target named is T2, Amine oxidase [flavin-containing] B. Description: Competitive inhibition of recombinant human monoamine oxidase B at 0.064 uM preincubated for 15 to 60 mins before kynuramine substrate addition measured after 15 mins by Lineweaver-Burk plot analysis. The note with it: 0.25 h.

From ChEMBL document CHEMBL1944574, “Inhibition of monoamine oxidase by selected C6-substituted chromone derivatives” (Eur J Med Chem, 2012) come the findings set out here.

For orientation: IC50 means the concentration at which inhibition is half-maximal.

For `N#Cc1ccc(COc2ccc3occc(=O)c3c2)cc1`, the results for the IC50 in series [1] and in series [3] were 175 nM and 22 nM, respectively. Besides, the Ratio IC50 in series [2] turned out to be 8.
The like results for `Cc1ccc(COc2ccc3occc(=O)c3c2)cc1` were, in that order, 3490 nM, 6 nM and 582.
Take `O=c1ccoc2ccc(OCc3cccc(Cl)c3)cc12`: the IC50 in series [1] came out at 424 nM; in series [3], 3.6 nM. Further, the Ratio IC50 in series [2] amounted to 118.
The like results for `O=c1ccoc2ccc(OCc3ccccc3)cc12` were, in that order, 3300 nM, 53 nM and 62.
For `O=c1ccoc2ccc(OCCc3ccccc3)cc12`, the half-inhibitory concentration (IC50) in series [1] amounted to 3120 nM; in series [3], 21 nM. Also, in series [2], the Ratio IC50 came to 149.
The like results for `O=c1ccoc2ccc(OCc3ccc(C(F)(F)F)cc3)cc12` were, in that order, 879 nM, 2 nM and 440.
For `O=c1ccoc2ccc(OCCCc3ccccc3)cc12` the same measures were 1910 nM, 57 nM and 34.
The like results for `Cc1cccc(COc2ccc3occc(=O)c3c2)c1` were, in that order, 1130 nM, 19 nM and 59.
In the case of `O=c1ccoc2ccc(OCCc3ccc(Br)cc3)cc12`, the results for the 50% inhibitory concentration (IC50) in series [1] and in series [3] were 480 nM and 27 nM, respectively. For the same compound, the Ratio IC50 in series [2] was 18.
As for `O=c1ccoc2ccc(OCc3ccc(Br)cc3)cc12`, the IC50 in series [1] was found to be 95 nM; in series [3], 3.3 nM. The “inhibition (INH)” value in series [4] and in series [5] was “Active” each time. In addition, the Ratio IC50 in series [2] stood at 29.
As to `O=c1ccoc2ccc(OCc3ccc(F)cc3)cc12`, the IC50 in series [1] stood at 322 nM.
Consider `O=c1ccoc2ccc(OCc3cccc(F)c3)cc12`, for which the IC50 came out at 1230 nM in series [1] and 13 nM in series [3]. The Ratio IC50 in series [2] came to 95.
The like results for `N#Cc1cccc(COc2ccc3occc(=O)c3c2)c1` were, in that order, 255 nM, 76 nM and 3.
For `O=c1ccoc2ccc(OCc3cccc(Br)c3)cc12` the same measures were 386 nM, 2 nM and 193.
Take `O=c1ccoc2ccc(OCc3ccc(Cl)cc3)cc12`: the IC50 in series [1] stood at 106 nM.
